Screening results (PubChem BioAssay)
Sampled rows, rich in hits. Any-hit rate of the full collection: about 3%.
B2AR ag: activates human beta-2 adrenergic receptor causing internalization; 340,000 compounds, 0.43% hits; P07550; AID 504454; response, % (no concentration beside the values); Am2.2-beta2AR cells, FAP receptor internalization, flow cytometry;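 active means response above a set limit, near 3 SD of response in nonfluorescent compounds, cut at about 42% in these data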
ABHD5 PLIN5 PPI: blocks binding of human ABHD5 to perilipin-5 | Split G. princeps luciferase complementation, luminescence, 4 h | AID 602281 | Q00G26+Q8WTS1 | 360,000 compounds, 0.78% hits | inhibition, % at 4 µM;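 active means inhibition above the mean inhibition across every tested compound plus 3 SD, cut at about 22% in these data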;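 further: 0% = DMSO only wells and the 100% control is not disclosed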
Target sequence (Q00G26 whole entry, looked up): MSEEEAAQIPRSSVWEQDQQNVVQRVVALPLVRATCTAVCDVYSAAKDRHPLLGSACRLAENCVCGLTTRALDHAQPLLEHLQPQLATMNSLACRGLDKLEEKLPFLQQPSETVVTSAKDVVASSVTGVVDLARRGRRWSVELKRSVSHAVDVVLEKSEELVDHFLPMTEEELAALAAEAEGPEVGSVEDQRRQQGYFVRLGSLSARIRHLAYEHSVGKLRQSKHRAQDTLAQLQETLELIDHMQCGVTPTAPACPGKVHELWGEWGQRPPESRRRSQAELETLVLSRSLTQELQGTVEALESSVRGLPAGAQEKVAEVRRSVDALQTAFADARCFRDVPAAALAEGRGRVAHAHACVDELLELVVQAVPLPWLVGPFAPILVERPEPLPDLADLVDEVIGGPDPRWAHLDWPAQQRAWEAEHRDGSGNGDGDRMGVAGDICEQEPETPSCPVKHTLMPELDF
Target sequence (Q8WTS1 whole entry, looked up): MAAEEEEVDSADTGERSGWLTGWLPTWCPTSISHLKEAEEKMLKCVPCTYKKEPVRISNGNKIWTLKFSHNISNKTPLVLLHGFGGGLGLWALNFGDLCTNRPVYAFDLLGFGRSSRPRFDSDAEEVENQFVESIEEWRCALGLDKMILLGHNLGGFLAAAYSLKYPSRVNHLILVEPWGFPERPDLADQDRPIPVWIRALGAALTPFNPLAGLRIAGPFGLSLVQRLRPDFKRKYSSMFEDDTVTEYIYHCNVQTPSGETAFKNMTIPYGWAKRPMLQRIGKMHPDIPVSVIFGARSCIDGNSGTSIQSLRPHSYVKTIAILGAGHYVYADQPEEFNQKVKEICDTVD
PfGluPho inh: PfG6PD (Plasmodium falciparum) enzyme inhibition; PfGluPho enzyme, NADPH resazurin-diaphorase fluorescence; inhibition, % at 20 µM; 350,000 compounds, 0.78% hits; AID 504690;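 active means inhibition reaching at least a set limit at 20 µM in the primary screen, cut at about 59% in these data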;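 further: 0% = DMSO wells with substrate and 100% = DMSO wells lacking glucose-6-phosphate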
MC4R antag cAMP: human MC4R antagonism in cAMP assay; MC4R-expressing cells, MTII-stimulated cAMP, LANCE TR-FRET; inhibition, % at 6.5 µM; 360,000 compounds, 0.48% hits;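 active means inhibition above its plate's cutoff, the mean of tested wells on that plate plus 3 SD, cut at about 29% in these data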;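 further: 0% = Melanotan II alone and 100% = Melanotan II plus saturating MCL0020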
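System: U2OS cells stably expressing human melanocortin 4 receptor (MC4R). Reagent: Melanotan II challenge after compound preincubation. Doses: 6.5 µM. Times: 30-min compound, 1-h challenge, 1-h detection, room temperature. Measured by: TR-FRET with Eu-cAMP and labeled anti-cAMP, 671 nm. Replicates: singlicate.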
MC4R ag barr: human MC4R agonism via beta-arrestin; P32245; U2OS MC4R beta-arrestin complementation, luminescence; percent of melanotan II response, DMSO zero; activation, % at 8.9 µM; 360,000 compounds, 0.98% hits; AID 540308;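 active means activation above a per-plate cutoff, the mean activation of sample wells on that plate plus 3 SD, cut at about 8% in these data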
Active calls of the source: *; x = no result shown.

SMILES	B2AR ag	ABHD5 PLIN5 PPI	PfGluPho inh	MC4R antag cAMP	MC4R ag barr
CCOC(=O)N1CCN(C(=O)c2ccccc2NC(=O)c2ccc(F)cc2)CC1	-6	7	-8	3	8.4*
CCOC(=O)c1cc(NC(=O)c2cc(C)on2)cc(C(=O)OCC)c1	-5	-8	-5	-1	31*
CS(=O)(=O)c1sc2nc(-c3cccs3)cc(-c3ccccc3)c2c1N	43*	-6	56	9	-1
Cc1ccc(OCC(=O)NNC(=O)C2CCN(c3nccc(C)n3)CC2)cc1	105*	9	-2	-2	0
O=[N+]([O-])c1cc(C(F)(F)F)ccc1Sc1ccccn1	-20	-5	7	-5	8.6*
Cc1cccc(CNC(=O)C2CCC(=O)N(C3CCCCCC3)C2)c1 (centres undefined)	-2	5	11	6	-2
O=C(COC(=O)Cc1cccc(C(F)(F)F)c1)NC(=O)NC1CCCC1	1	5	5	4	8.3*
COc1ccc(NC(=O)CC2Oc3ccccc3NC2=O)c(OC)c1 (centres undefined)	4	-8	-3	10	-1
CC(C)(C)c1cc(NC(=O)Nc2ccccc2OC(F)(F)F)no1	12	-20	20	15	8.7*
COc1ccc(N2CSC3=C(C#N)C(c4cc(OC)ccc4OC)CC(=O)N3C2)c(OC)c1 (centres undefined)	12	-14	113*	-1	0
CC(=O)Nc1ccc(C2=NNC(=Nc3cccc(S(=O)(=O)N(C)C)c3)SC2)cc1	-3	58*	37	28	0
Cc1ccc(Cn2c(=O)c3ccccc3n3nc(C)cc23)cc1	1	-4	5	0	8.2*
C=C1CC(COc2cc(=O)oc3ccccc23)(c2ccccc2)OC1=O (centres undefined)	72*	-7	29	-53	-3
CCC(C)(C)NC(=O)CN(C(=O)CNS(=O)(=O)c1ccc(F)cc1)c1ccc2c(c1)OCCO2	4	5	-7	11	2
COc1ccc(C(=O)COc2ccc(C)cc2NC(C)=O)cc1	1	3	12	-1	1
CCOc1ccccc1NC(=O)c1nc(S(=O)(=O)Cc2cccc(C)c2)ncc1Cl	18	8	-5	22	-2
O=C(Nc1ccccc1)C1Cc2ccccc2CN1C(=O)c1ccco1 (centres undefined)	1	5	11	3	-2
c1ccc(CNc2nc3ccccc3[nH]2)cc1	-9	10	18	10	0
S=C(Nc1ccccc1Cl)NC1CCN(Cc2ccccc2)CC1	-5	1	-4	7	-3
COCCCN(C(=O)c1cc(Cl)nc2ccccc12)c1c(N)n(Cc2ccccc2)c(=O)[nH]c1=O	-3	0	-12	1	-3
Cc1ccc(-c2nc3ccccc3o2)cc1NC(=S)NC(=O)c1cccs1	-1	-1	10	13	23*
Cc1ccc(NC(=O)Nc2ccc3c(c2)N(C)C(=O)CS3)nc1	11	4	1	10	9.4*
CN(C)CCCNC(=S)NCC(c1ccc(Cl)cc1Cl)c1c[nH]c2ccccc12 (centres undefined)	47*	15	16	-4	0
O=C(CCCN1C(=O)/C(=C\c2ccccc2)SC1=S)Nc1ccc(O)cc1C(=O)O	-5	0	-30	10	0
COc1cccc(-c2cc(NC=O)c3ncc(-c4ccc(C(C)=O)cc4)n3c2)c1	x	0	x	2	8.4*
SMILES	B2AR ag	ABHD5 PLIN5 PPI	PfGluPho inh	MC4R antag cAMP	MC4R ag barr
CCOc1ccc(-c2c(C(=O)N/N=C/C3CCCCC3)nnn2-c2nonc2N)cc1	5	10	-15	7	-2
CCc1c(C)[nH]c2ccc(OC)cc2c1=S	2	-5	67*	-5	-5
COc1cc2[nH]c(C(=O)Nc3ccc(F)cc3)cc2c(OC)c1OC	3	-2	x	-15	0
COc1ccccc1CNC(=O)/C=C/c1ccc(Br)o1	71*	18	53	4	-2
C/C(=C\CNc1ncnc2nc[nH]c12)CO	-3	-4	-8	11	-2
CCN(C[C@H]1N[C@@](Cc2ccccc2)(C(=O)OC)[C@H]2C(=O)N(C)C(=O)[C@@H]12)S(=O)(=O)c1ccc(-c2ccccc2)cc1	-2	-2	20	11	-1
O=C(N/N=C/C(Cl)=C\c1ccccc1)c1cccs1	19	2	6	12	-1
CN(C)S(=O)(=O)c1cc([N+](=O)[O-])ccc1N1CCCCCC1	40	1	8	16	0
Cc1ccc(-c2cc(C(F)(F)F)nn2-c2ccc(S(N)(=O)=O)cc2)cc1	-12	-1	4	5	8.5*
COc1ccc(C(CCN2CCCC2)c2c(OC)cc(OC)c3c(-c4ccccc4)cc(=O)oc23)cc1 (centres undefined)	13	20	6	3	0
Cc1cc(-c2n[nH]c(=S)n2/N=C/c2ccc(Br)s2)n[nH]1	-16	-2	22	10	-2
Cc1ccc(C2=NOC(=O)/C2=C\c2ccc(C)o2)cc1	56*	7	22	12	-3
O=C(Nc1ccc2c(c1)oc1ccccc12)c1cccnc1	4	6	4	21	1
O=C(Nc1ccc(F)cc1)Nc1ccc(NC(=O)c2ccccc2O)cc1	1	-5	9	1	1
CC(Oc1ccc(-c2nccc(-c3ccccn3)n2)cc1)C(=O)NN (centres undefined)	2	-1	-6	2	0
C[C@@H]1CN([C@H](C)CO)C(=O)CCCn2cc(nn2)CO[C@H]1CN(C)C(=O)c1ccncc1	x	0	x	x	x
Cc1ccc(NC(=S)N/N=C/c2c(C)nn(-c3ccccc3)c2N2CCCC2)cc1	7	-8	-13	12	8.6*
COC(=O)c1cc(=O)n(Cc2ccc(OC)c(OC)c2)c(=Nc2ccc(F)cc2)s1	72*	3	14	-3	-2
O=c1[nH]nc(Cc2ccc(-c3ccccc3Cl)o2)c2ccccc12	-4	-4	-5	-2	8.9*
O=S1(=O)CC(N2CCCC2)CN1Cc1cn(Cc2ccc(F)cc2)nn1 (centres undefined)	x	-5	x	x	x
O=C(NC1CCCCC1)c1ccc(-c2ccccc2F)o1	4	23*	29	2	1
Cc1ccc(-c2cc(C(=O)NCCN3CCOCC3)c3ccccc3n2)o1	8	5	1	17	1
Cc1ccc(-c2ccc(=O)n(CC(=O)N3CCN(c4cc(Cl)ccc4C)CC3)n2)cc1	-4	-1	-1	11	8.5*
CC(=O)OCCCNc1cc(Sc2ccc(Cl)cc2)c2nonc2c1[N+](=O)[O-]	50*	-1	14	-4	-1
CCCCCCNC(=O)O[C@H]1Cn2c(=O)ccc(=O)n2[C@@H]2CN(S(=O)(=O)c3ccc(C)cc3)C[C@]12O	x	23*	-3	9	-3
